# Test results reported in ChEMBL document CHEMBL1147708 (Bioorg Med Chem Lett, 2006).
# Experiments:
# Cytochrome P450 26A1 = biological target: T1, Cytochrome P450 26A1 (Homo sapiens, UniProt O43174); assay: Inhibition of CYP26 expressed in human T47D cell line
# T1 sequence (O43174 whole entry): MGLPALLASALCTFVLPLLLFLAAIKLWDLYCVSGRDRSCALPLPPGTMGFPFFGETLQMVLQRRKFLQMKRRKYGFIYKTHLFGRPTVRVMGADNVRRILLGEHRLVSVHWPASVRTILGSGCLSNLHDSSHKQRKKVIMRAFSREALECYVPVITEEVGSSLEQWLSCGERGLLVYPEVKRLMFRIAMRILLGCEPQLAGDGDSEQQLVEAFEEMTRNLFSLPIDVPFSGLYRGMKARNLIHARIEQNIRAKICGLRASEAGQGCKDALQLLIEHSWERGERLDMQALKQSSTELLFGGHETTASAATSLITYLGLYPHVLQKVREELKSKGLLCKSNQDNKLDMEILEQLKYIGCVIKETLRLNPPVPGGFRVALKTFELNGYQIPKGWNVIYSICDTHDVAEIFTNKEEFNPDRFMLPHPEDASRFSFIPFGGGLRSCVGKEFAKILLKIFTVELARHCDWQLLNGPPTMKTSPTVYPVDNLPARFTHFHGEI
# Cytochrome P450 3A4 = Cytochrome P450 3A4 (Homo sapiens, UniProt P08684)
# in vivo [1] = conditions: CD1, mouse, iv, 1 mg/kg
# Cytochrome P450 2D6 = Cytochrome P450 2D6 (Homo sapiens, UniProt P10635)
# Mus musculus [2] = species on record: Mus musculus; conditions: in vivo, po, 5 mg/kg
# T47D = assay: Activity against human T47D cell line; assay type: functional
# in vivo [3] = conditions: CD1, mouse, po, 5 mg/kg
# [4] = Bioavailability in CD1 mouse; conditions: in vivo
# Cytochrome P450 1A2 = biological target: T2, Cytochrome P450 1A2 (Homo sapiens, UniProt P05177)
# T2 sequence (P05177 whole entry): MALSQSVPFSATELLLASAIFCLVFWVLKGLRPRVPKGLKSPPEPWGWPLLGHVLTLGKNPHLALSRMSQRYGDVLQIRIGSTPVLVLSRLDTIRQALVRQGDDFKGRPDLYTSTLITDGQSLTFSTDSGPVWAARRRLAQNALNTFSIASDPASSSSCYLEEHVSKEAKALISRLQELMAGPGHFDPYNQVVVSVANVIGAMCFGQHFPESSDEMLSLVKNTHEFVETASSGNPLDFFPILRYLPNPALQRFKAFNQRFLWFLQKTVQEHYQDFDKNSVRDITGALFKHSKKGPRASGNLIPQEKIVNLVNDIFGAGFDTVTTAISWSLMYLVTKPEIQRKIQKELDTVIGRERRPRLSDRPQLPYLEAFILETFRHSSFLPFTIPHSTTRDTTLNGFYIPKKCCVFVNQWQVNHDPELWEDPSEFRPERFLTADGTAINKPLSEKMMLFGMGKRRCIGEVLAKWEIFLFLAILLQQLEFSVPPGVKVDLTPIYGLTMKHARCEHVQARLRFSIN
# Cytochrome P450 2C9 = Cytochrome P450 2C9 (Homo sapiens, UniProt P11712)
# [5] = Plasma concentration in CD1 mouse at 5 mg/kg, po after 2 hrs co-administered with 3-[6-(2-dimethylamino- 1-imidazol-1-yl-butyl)-naphthalen-2-yloxy]- 2,2-dimethyl-propionic acid at 10 mg/kg, po; assay type: ADME, organism-based
# How it was run: (§1)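 Female CD-1 mice, about six weeks old, got atRA at 5 mg/kg by gavage (0.5 mg/mL in 1.5% v/v DMSO/safflower oil, 10 mL/kg). This was given immediately before the inhibitor at 10 mg/kg orally in water for injection. Three mice per timepoint gave cardiac EDTA blood. Plasma was acetonitrile-precipitated, and atRA was read by HPLC-UV against blank mouse plasma standards. AUC came from noncompartmental analysis of median values.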
# [6] = Plasma concentration in CD1 mouse at 5 mg/kg, po after 8 hrs co-administered with 3-[6-(2-dimethylamino- 1-imidazol-1-yl-propyl)-naphthalen-2-yloxy]- 2,2-dimethyl-propionic acid at 10 mg/kg, po; assay type: ADME, organism-based; how it was run: as §1
# [7] = Plasma concentration in CD1 mouse at 5 mg/kg, po after 2 hrs; assay type: ADME, organism-based; set-up: dose 5 mg/kg, route oral
# How it was run: (§2)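 Female CD-1 mice, about six weeks old, got atRA by oral gavage at 10 mL/kg (5 mg/kg), from a 0.5 mg/mL solution in 1.5% v/v DMSO in safflower oil. Three mice per timepoint gave terminal cardiac blood in EDTA.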
# [8] = Plasma concentration in CD1 mouse at 5 mg/kg, po after 8 hrs; assay type: ADME, organism-based; set-up: dose 5 mg/kg, route oral; how it was run: as §2
# Mus musculus [9] = assay: AUC(0-tz) in CD1 mouse at 5 mg/kg, po; assay type: ADME, organism-based, Plasma; set-up: dose 5 mg/kg, route oral; conditions: in vivo; how it was run: as §2
# [10] = Plasma concentration in CD1 mouse at 5 mg/kg, po after 2 hrs co-administered with 3-[6-(2-dimethylamino- 1-imidazol-1-yl-propyl)-naphthalen-2-yloxy]- 2,2-dimethyl-propionic acid at 10 mg/kg, po; assay type: ADME, organism-based; how it was run: as §1
# Mus musculus [11] = assay: AUC(0-tz) in CD1 mouse at 5 mg/kg, po co-administered with 3-[6-(2-dimethylamino- 1-imidazol-1-yl-butyl)-naphthalen-2-yloxy]- 2,2-dimethyl-propionic acid at 10 mg/kg, po; assay type: ADME, organism-based, Plasma; conditions: in vivo; how it was run: as §1
# Mus musculus [12] = assay: AUC(0-tz) in CD1 mouse at 5 mg/kg, po co-administered with 3-[6-(2-dimethylamino- 1-imidazol-1-yl-propyl)-naphthalen-2-yloxy]- 2,2-dimethyl-propionic acid at 10 mg/kg, po; assay type: ADME, organism-based, Plasma; conditions: in vivo; how it was run: as §1
# [13] = Plasma concentration in CD1 mouse at 5 mg/kg, po after 8 hrs co-administered with 3-[6-(2-dimethylamino- 1-imidazol-1-yl-butyl)-naphthalen-2-yloxy]- 2,2-dimethyl-propionic acid at 10 mg/kg, po; assay type: ADME, organism-based; how it was run: as §1
# Sequence of Cytochrome P450 2C9 (P11712 whole entry): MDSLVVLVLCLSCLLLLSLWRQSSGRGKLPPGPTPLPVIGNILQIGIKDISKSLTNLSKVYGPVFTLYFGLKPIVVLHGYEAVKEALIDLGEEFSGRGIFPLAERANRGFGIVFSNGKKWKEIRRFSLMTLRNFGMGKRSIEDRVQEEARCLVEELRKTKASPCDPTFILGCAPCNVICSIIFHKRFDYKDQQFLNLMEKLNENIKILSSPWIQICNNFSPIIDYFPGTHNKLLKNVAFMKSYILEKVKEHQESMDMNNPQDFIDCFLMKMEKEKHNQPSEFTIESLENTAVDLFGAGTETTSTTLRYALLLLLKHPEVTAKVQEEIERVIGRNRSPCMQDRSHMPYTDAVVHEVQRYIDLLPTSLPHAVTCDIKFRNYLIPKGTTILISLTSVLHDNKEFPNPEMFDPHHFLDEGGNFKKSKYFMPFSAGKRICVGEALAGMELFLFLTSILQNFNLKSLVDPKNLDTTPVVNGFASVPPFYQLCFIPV
# Sequence of Cytochrome P450 2D6 (P10635 whole entry): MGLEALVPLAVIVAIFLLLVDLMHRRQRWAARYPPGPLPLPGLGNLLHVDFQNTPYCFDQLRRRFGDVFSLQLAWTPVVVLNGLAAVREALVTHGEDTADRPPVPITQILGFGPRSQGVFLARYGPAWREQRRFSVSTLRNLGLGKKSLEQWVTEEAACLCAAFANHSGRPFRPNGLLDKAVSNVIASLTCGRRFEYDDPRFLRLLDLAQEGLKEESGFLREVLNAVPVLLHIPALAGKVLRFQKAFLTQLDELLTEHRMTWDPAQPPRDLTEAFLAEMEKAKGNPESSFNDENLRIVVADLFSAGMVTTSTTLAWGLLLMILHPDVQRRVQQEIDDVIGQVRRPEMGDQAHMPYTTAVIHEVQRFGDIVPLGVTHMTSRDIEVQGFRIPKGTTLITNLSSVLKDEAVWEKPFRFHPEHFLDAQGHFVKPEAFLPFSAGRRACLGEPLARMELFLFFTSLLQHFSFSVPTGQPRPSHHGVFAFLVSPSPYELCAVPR
# Sequence of Cytochrome P450 3A4 (P08684 whole entry): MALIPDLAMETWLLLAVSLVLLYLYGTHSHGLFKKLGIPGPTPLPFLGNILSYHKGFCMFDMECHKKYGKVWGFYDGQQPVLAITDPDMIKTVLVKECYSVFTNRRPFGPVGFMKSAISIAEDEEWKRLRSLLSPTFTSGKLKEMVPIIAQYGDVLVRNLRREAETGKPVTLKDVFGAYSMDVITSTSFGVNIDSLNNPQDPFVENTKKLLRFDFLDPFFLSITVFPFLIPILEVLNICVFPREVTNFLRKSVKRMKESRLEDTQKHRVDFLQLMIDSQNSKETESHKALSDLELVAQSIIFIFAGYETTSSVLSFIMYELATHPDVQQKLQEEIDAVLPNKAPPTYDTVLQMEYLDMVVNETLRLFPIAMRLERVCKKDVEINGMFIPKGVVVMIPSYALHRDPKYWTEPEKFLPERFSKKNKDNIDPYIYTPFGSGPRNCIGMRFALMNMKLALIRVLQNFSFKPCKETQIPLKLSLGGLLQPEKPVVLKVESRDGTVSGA
structure (smiles),measurement,setting,value
CN(C)C[C@@H](c1ccc2cc(OCC(C)(C)C(=O)O)ccc2c1)n1ccnc1,IC50,Cytochrome P450 26A1,403 nM
CCCCN(C)[C@H](C)[C@@H](c1ccc2cc(OCC(C)(C)C(=O)O)ccc2c1)n1ccnc1,IC50,Cytochrome P450 26A1,60 nM
CCN(CC)[C@H](C)[C@@H](c1ccc2cc(OCC3(C(=O)O)CCCC3)ccc2c1)n1ccnc1,IC50,Cytochrome P450 3A4,1010 nM
same,IC50,Cytochrome P450 26A1,1.4 nM
C[C@H]([C@@H](c1ccc2cc(OCC3(C(=O)O)CC3)ccc2c1)n1ccnc1)N(C)C,IC50,Cytochrome P450 3A4,7500 nM
same,IC50,Cytochrome P450 26A1,34.7 nM
CC(C)N(C)[C@H](C)[C@@H](c1ccc2cc(OCC3(C(=O)O)CCCC3)ccc2c1)n1ccnc1,IC50,Cytochrome P450 3A4,800 nM
same,IC50,Cytochrome P450 26A1,1.6 nM
C[C@H]([C@@H](c1ccc2cc(OCC3(C(=O)O)CCC3)ccc2c1)n1ccnc1)N(C)C,IC50,Cytochrome P450 3A4,7000 nM
same,IC50,Cytochrome P450 26A1,40 nM
C[C@H]([C@@H](c1ccc2cc(OCC(C)(C)C(=O)O)ccc2c1)n1ccnc1)N(C)C1CCCCC1,IC50,Cytochrome P450 26A1,125 nM
CC(C)N(C)[C@H](C)[C@@H](c1ccc2cc(OCC(C)(C)C(=O)O)ccc2c1)n1ccnc1,IC50,Cytochrome P450 26A1,3 nM
C[C@H]([C@@H](c1ccc2cc(OCC3(C(=O)O)CCCCC3)ccc2c1)n1ccnc1)N(C)C,half-life,in vivo [1],2.46 h
same,IC50,Cytochrome P450 2D6,> 5000 nM
same,AUC,Mus musculus [2],17500 ng·h/mL
same,Activity,T47D,<100 nM
same,Cmax,in vivo [3],23 µM
same,bioavailability,[4],99%
same,IC50,Cytochrome P450 1A2,> 5000 nM
same,IC50,Cytochrome P450 3A4,8000 nM
same,IC50,Cytochrome P450 2C9,> 5000 nM
same,IC50,Cytochrome P450 26A1,11.2 nM
CCN(C)[C@H](C)[C@@H](c1ccc2cc(OCC3(C(=O)O)CCCC3)ccc2c1)n1ccnc1,half-life,in vivo [1],7.1 h
same,IC50,Cytochrome P450 2D6,> 5000 nM
same,AUC,Mus musculus [2],18900 ng·h/mL
same,Activity,T47D,<100 nM
same,Cmax,in vivo [3],13 µM
same,bioavailability,[4],99%
same,IC50,Cytochrome P450 1A2,> 5000 nM
same,IC50,Cytochrome P450 3A4,2300 nM
same,IC50,Cytochrome P450 2C9,> 5000 nM
same,IC50,Cytochrome P450 26A1,4.2 nM
C[C@H]([C@@H](c1ccc2cc(OCC(C)(C)C(=O)O)ccc2c1)n1ccnc1)N(C)C,Activity,T47D,125 nM
CCN(CC)[C@H](C)[C@@H](c1ccc2cc(OCC(C)(C)C(=O)O)ccc2c1)n1ccnc1,IC50,Cytochrome P450 26A1,5 nM
C[C@H]([C@@H](c1ccc2cc(OCC(C)(C)C(=O)O)ccc2c1)n1ccnc1)N1CCOCC1,IC50,Cytochrome P450 3A4,2150 nM
same,IC50,Cytochrome P450 26A1,34 nM
CC[C@H]([C@@H](c1ccc2cc(OCC(C)(C)C(=O)O)ccc2c1)n1ccnc1)N(C)C,half-life,in vivo [1],2.76 h
same,IC50,Cytochrome P450 2D6,> 5000 nM
same,AUC,Mus musculus [2],5430 ng·h/mL
same,Activity,T47D,<5 nM
same,Cmax,in vivo [3],6.7 µM
same,bioavailability,[4],73%
same,IC50,Cytochrome P450 1A2,> 5000 nM
same,IC50,Cytochrome P450 2C9,> 5000 nM
same,IC50,Cytochrome P450 26A1,1.3 nM
C[C@H]([C@@H](c1ccc2cc(OCC(C)(C)C(=O)O)ccc2c1)n1ccnc1)N1CCCC1,IC50,Cytochrome P450 26A1,583 nM
CCN(C)[C@H](C)[C@@H](c1ccc2cc(OCC(C)(C)C(=O)O)ccc2c1)n1ccnc1,IC50,Cytochrome P450 26A1,9 nM
C[C@H]([C@@H](c1ccc2cc(OCC3(C(=O)O)CCCC3)ccc2c1)n1ccnc1)N(C)C,half-life,in vivo [1],2.49 h
same,IC50,Cytochrome P450 2D6,> 5000 nM
same,AUC,Mus musculus [2],5800 ng·h/mL
same,Activity,T47D,<100 nM
same,Cmax,in vivo [3],5.5 µM
same,bioavailability,[4],77%
same,IC50,Cytochrome P450 1A2,> 5000 nM
same,IC50,Cytochrome P450 3A4,8200 nM
same,IC50,Cytochrome P450 2C9,> 5000 nM
same,IC50,Cytochrome P450 26A1,7.3 nM
CCC(CC)(COc1ccc2cc([C@H]([C@@H](C)N(C)C)n3ccnc3)ccc2c1)C(=O)O,IC50,Cytochrome P450 26A1,37 nM
C[C@H]([C@@H](c1ccc2cc(OCC3(C(=O)O)CCOCC3)ccc2c1)n1ccnc1)N(C)C,IC50,Cytochrome P450 3A4,> 20000 nM
same,IC50,Cytochrome P450 26A1,46.7 nM
CN(C)C(C)(C)[C@@H](c1ccc2cc(OCC(C)(C)C(=O)O)ccc2c1)n1ccnc1,IC50,Cytochrome P450 26A1,26 nM
CC1=C(/C=C/C(C)=C/C=C/C(C)=C/C(=O)O)C(C)(C)CCC1 [TRETINOIN],concentration at 2 h,[5],7.72 µM
same,concentration at 8 h,[6],0.04 µM
same,concentration at 2 h,[7],5.24 µM
same,concentration at 8 h,[8],< 0.01 µM
same,AUC,Mus musculus [9],1690 ng·h/mL
same,concentration at 2 h,[10],6.66 µM
same,AUC,Mus musculus [11],9900 ng·h/mL
same,AUC,Mus musculus [12],6470 ng·h/mL
same,concentration at 8 h,[13],2.73 µM
